The nature of data set [1]: Cmax in Sprague-Dawley rat at 2 mg/kg, iv by LC/MS/MS analysis. It is filed as ADME, organism-based. More on the design: route intravenous, dose 2 mg/kg. To be noted: in vivo. In a few lines: (§1)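 Male Sprague-Dawley rats, 4 per group, dosed once orally at 10 mg/kg or intravenously at 2 mg/kg. Blood taken from the saphenous vein for plasma. Drug levels measured by LC-MS-MS, with parameters derived by noncompartmental analysis.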

A short description of data set [2]: Selectivity index, ratio of IC50 for inhibition of human recombinant N-terminal GST-tagged PARP-2 to IC50 for inhibition of human recombinant GST-tagged PARP-1.
The subject of data set [3] is SK-OV-3. Put plainly: Induction of autophagy in human SKOV3 cells assessed as increase in fluorescence intensity t 10 uM incubated for 48 hrs by immunofluorescence analysis. It is filed as functional, cell-based. In a few lines:
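SK-OV-3 cells on glass coverslips infected with Ad-mCherry-GFP-LC3B for 24 h. Cells then treated at 10 µM for 48 h, fixed in 4% paraformaldehyde and examined by fluorescence microscopy.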

Data set [4] in a line: Cmax in Sprague-Dawley rat at 10 mg/kg, po by LC/MS/MS analysis. It is filed as ADME, organism-based. Details: route oral, dose 10 mg/kg. To be noted: in vivo. In a few lines:
as §1

The subject of data set [5] is SK-OV-3. Put plainly: Induction of ROS generation in human SKOV3 cells assessed as fold increase in ROS level at 5 uM incubated for 48 hrs by DCFH-DA staining based flow cytometry relative to control. It is filed as functional. On the technique in general: A flow cytometer gives signals particle by particle.
A short description of data set [6]: Subacute toxicity in SPF Kunming mouse assessed as change in body weight at 1000 mg/kg, po administered for 14 days and measured on day 14. Conditions: in vivo, 336 h, time 14 day. It is filed as organism-based. In a few lines: (§2)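 Twenty SPF Kunming mice (18 - 22 g), half male and half female, randomised into 2 groups of 5 males + 5 females. Treated group dosed orally at 1000 mg/kg once daily for 14 days. Death, clinical signs and body weight monitored. After 14 days: isoflurane anaesthesia, decapitation, tissues collected for H&E histology.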

The target in data set [7] is T1, Poly [ADP-ribose] polymerase 1 (Homo sapiens, UniProt P09874). Put plainly: Inhibition of PARP-1 in human SKOV3 cells assessed as decrease in MCM3 protein expression level at 2.5 to 10 uM incubated for 48 hrs by western blot analysis. It is filed as cell-based. Conditions: SK-OV-3, dose 2.5-10 µM. In a few lines: (§3)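 SK-OV-3 cells were grown in McCOY's 5A, seeded in 6-well plates and treated for 48 h. Lysate proteins were separated by 8-15 % SDS-PAGE and transferred to PVDF membranes. Membranes were blocked in 5 % nonfat milk, probed with primary antibody overnight at 4 °C and with HRP secondary antibody for 1 h at room temperature, then detected by enhanced chemiluminescence. Images are representative of 3 independent experiments.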
T1 sequence (P09874 whole entry): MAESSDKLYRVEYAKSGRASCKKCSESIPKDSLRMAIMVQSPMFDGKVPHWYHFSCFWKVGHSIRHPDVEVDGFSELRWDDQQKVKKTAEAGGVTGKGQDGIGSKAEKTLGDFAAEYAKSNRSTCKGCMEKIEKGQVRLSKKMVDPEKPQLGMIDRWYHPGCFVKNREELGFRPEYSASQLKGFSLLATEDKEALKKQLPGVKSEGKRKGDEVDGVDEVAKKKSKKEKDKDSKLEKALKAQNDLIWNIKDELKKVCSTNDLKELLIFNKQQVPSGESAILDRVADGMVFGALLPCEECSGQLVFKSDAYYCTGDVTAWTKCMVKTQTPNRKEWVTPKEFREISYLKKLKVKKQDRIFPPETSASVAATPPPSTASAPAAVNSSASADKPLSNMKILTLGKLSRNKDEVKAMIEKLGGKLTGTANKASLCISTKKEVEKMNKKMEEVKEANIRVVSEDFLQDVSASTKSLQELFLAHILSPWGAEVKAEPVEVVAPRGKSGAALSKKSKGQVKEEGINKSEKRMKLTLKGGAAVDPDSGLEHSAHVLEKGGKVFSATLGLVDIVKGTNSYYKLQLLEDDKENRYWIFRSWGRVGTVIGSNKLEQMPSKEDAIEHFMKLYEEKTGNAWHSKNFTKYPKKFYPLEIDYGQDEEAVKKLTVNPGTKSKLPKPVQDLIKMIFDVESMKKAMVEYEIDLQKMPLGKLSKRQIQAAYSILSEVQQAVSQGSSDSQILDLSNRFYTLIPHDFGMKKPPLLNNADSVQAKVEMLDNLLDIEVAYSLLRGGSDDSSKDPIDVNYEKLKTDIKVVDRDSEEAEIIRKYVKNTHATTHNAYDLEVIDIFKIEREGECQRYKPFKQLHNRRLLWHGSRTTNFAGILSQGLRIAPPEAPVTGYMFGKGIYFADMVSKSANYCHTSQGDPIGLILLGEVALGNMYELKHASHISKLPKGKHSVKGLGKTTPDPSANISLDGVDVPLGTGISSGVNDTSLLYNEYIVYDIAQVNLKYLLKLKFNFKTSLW
In general terms: A western blot detects proteins with antibodies after separation by electrophoresis.

In data set [8] the test system is Bel-7402. Briefly: Antiproliferative activity against human Bel-7402 cells assessed as cell growth inhibition incubated for 48 hrs by MTT assay. It is filed as functional, cell-based. Conditions: Bel-7402, 48 h. In a few lines: (§4)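 Cells seeded in 96-well plates and exposed to compounds for 48 h; viability read by MTT. Each experiment repeated three times. SK-OV-3 grown in McCOY's 5A, Bel-7402 and HL-7702 in RPMI-1640, HepG2 in DMEM, Caco-2 in MEM.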
Background: Formazan colour is commonly taken as a measure of viable cells.

Data set [9] is described as follows: Volume of distribution at steady state in Sprague-Dawley rat at 2 mg/kg, iv by LC/MS/MS analysis. It is filed as ADME, organism-based. Conditions: in vivo, read-out: Vdss. In a few lines:
as §1

Data set [10] deals with SK-OV-3. Briefly: Induction of ROS generation in human SKOV3 cells assessed as fold increase in ROS level at 10 uM incubated for 48 hrs by DCFH-DA staining based flow cytometry relative to control. It is filed as functional.
Data set [11] has as its system SK-OV-3. Put plainly: Antitumor activity against human SKOV3 cells xenografted in Balb/c nude mouse assessed as increase in gamma-H2AX expression in tumor at 25 to 50 mg/kg, po for 21 days by immunohistochemistry analysis. It is filed as functional, organism-based. To be noted: dose 25-50 mg/kg, time 21.0 day. In a few lines: (§5)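 SK-OV-3 xenografts in female BALB/c nude mice were dosed orally at 25 or 50 mg/kg in 0.5% CMC-Na for 21 days. Tumours were then snap-frozen in liquid nitrogen or fixed in 10% neutral-buffered formalin. Analysis used western blotting, H&E and immunohistochemistry on paraffin sections (Ki67, γ-H2AX).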

The subject of data set [12] is SK-OV-3. Put plainly: Induction of cell cycle arrest in human SKOV3 cells assessed as accumulation at G2/M phase incubated for 48 hrs by propidium iodide staining based flow cytometry analysis. It is filed as functional. In a few lines: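 SK-OV-3 cells in 6-well plates incubated 24 h, then treated 48 h. Cells harvested, fixed, stained with propidium iodide and analysed by flow cytometry.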

For data set [13], the system named is HepG2. Briefly: Antiproliferative activity against human HepG2 cells assessed as cell growth inhibition incubated for 48 hrs by MTT assay. It is filed as functional, cell-based. To be noted: HepG2, 48 h. In a few lines:
as §4

In data set [14] the target is T1, Poly [ADP-ribose] polymerase 1. Put plainly: Inhibition of PARP-1 in human SKOV3 cells assessed as increase in gammaH2AX expression level by immunofluorescence analysis. It is filed as cell-based. To be noted: SK-OV-3.
The nature of data set [15]: Toxicity in Balb/c nude mouse xenografted with human SKOV3 cells assessed as change in body weight at 50 mg/kg, po for 21 days and measured every third day. To be noted: in vivo, 504 h, time 21 day. It is filed as organism-based. In a few lines: (§6)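 Female BALB/c nu/nu mice, 6-8 weeks old, kept under SPF conditions. Each received 5×10^6 SK-OV-3 cells s.c. At 80–120 mm3 tumour volume, mice were split into four groups (n=6). […] Caliper measurement every three days; volume = X × (Y2/2).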

Data set [16] relates to SK-OV-3. Put plainly: Antitumor activity against human SKOV3 cells xenografted in Balb/c nude mouse assessed as tumor growth inhibition administered orally for 21 days and measured every third day. To be noted: dose 25-50 mg/kg, time 21.0 day. It is filed as functional, cell-based. In a few lines:
as §6

Data set [17] in a line: Toxicity in Balb/c nude mouse xenografted with human SKOV3 cells assessed as histological changes in heart at 25 to 50 mg/kg, po for 21 days by H and E staining based microscopic analysis. It is filed as organism-based. To be noted: in vivo, 504 h, dose 25-50 mg/kg, time 21 day. In a few lines:
as §5

Data set [18] can be described thus: AUC (0 to infinity) in Sprague-Dawley rat at 2 mg/kg, iv by LC/MS/MS analysis. It is filed as ADME, organism-based. Conditions: in vivo. More on the design: route intravenous, time infinity, dose 2 mg/kg.
In data set [19] the target is T1, Poly [ADP-ribose] polymerase 1. To be noted: dose 100.0 nM, time 30.0 min.
Data set [20] has as its system Caco-2. Briefly: Antiproliferative activity against human Caco-2 cells assessed as cell growth inhibition incubated for 48 hrs by MTT assay. It is filed as functional, cell-based. To be noted: Caco-2, 48 h. In a few lines: as §4
A short description of data set [21]: Subacute toxicity in SPF Kunming mouse assessed as clinical changes at 1000 mg/kg, po administered for 14 days and measured on day 14. It is filed as organism-based. To be noted: in vivo, 336 h, time 14 day. In a few lines:
as §2

A short description of data set [22]: Toxicity in Balb/c nude mouse xenografted with human SKOV3 cells assessed as histological changes in liver at 25 to 50 mg/kg, po for 21 days by H and E staining based microscopic analysis. It is filed as organism-based. To be noted: in vivo, 504 h, dose 25-50 mg/kg, time 21 day. In a few lines:
as §5

For data set [23], the system named is SK-OV-3. Briefly: Antiproliferative activity against human SK-OV-3 cells assessed as cell growth inhibition at 20 uM incubated for 48 hrs by MTT assay relative to control. It is filed as functional.
Data set [24] concerns the target T1, Poly [ADP-ribose] polymerase 1. Briefly: Inhibition of PARP-1 in human SKOV3 cells assessed as increase in gammaH2AX expression level at 2.5 to 10 uM incubated for incubated for 48 hrs by western blot analysis. It is filed as cell-based. Conditions: SK-OV-3, dose 2.5-10 µM. In a few lines:
as §3

Activity calls are given as the source filed them. The rule behind the calls is not given here.

One may read the Cmax as the highest concentration seen after dosing. A word on the inhibition: it is the relative decrease from the control value, in per cent. A word on the IC50: it is the midpoint of a concentration-inhibition curve. By AUC is commonly meant concentration integrated over time. Read a low AUC as low exposure. With `COc1cc(/C=N/NC(N)=S)c(Br)c(Br)c1OC`, the Cmax was 1250 nM in [1] and 19.9 nM in data set [4]. Besides, in data set [2], the Ratio IC50 was more than 33.9. The outcome in data set [3] and in data set [11] was Active. For the same molecule, the “fold change (FC)” value is 2.51 in [5] and 3.04 in data set [10]. In addition, the Activity result in data set [6] was “Non-Toxic”; in data set [12], “Dose-dependent effect”; in data set [15], “Non-Toxic”; in data set [17], “Non-Toxic”; in [21] it was “Non-Toxic”; in data set [22], “Non-Toxic”. The inhibition entry in data set [7], in [14] and in [24] was “Active” throughout. Besides, the values for the IC50 in data set [8], in data set [13] and in [20] were 5.45 µM, 4.6 µM and 20.5 µM, respectively. Moreover, the Vd in data set [9] was 6.1 L/kg. Also, the values for the inhibition entry in [16] and in data set [19] were “Dose-dependent effect” and 84.6%, respectively. The molecule also had an AUC in [18] of 0.886 µM·h. In addition, the inhibition at 20 µM in data set [23] was found to be 100%.

The record behind these values is ChEMBL document CHEMBL4765243, “Discovery of Novel Bromophenol-Thiosemicarbazone Hybrids as Potent Selective Inhibitors of Poly(ADP-ribose) Polymerase-1 (PARP-1) for Use in Cancer” (J Med Chem, 2019).
